Source: PubChem BioAssay AID720736 (The Scripps Research Institute Molecular Screening Center, 2013)
Active and inactive are the calls of the source.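 Rule for the calls: active = growth inhibition of at least 50% in any replicate; inactive = growth inhibition below 50% in every replicate.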

Assay: antiplasmodial activity in infected erythrocytes – cell-based, radiolabel, 3D7, RBCs, Set2, M18AAP inhibitor project, late-stage follow-up (AID 720736)
Conditions: P. falciparum 3D7 in RBCs, 3H-hypoxanthine incorporation, 48 h, at 10 µM, stronger effect = higher value
In short: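 Detection – 3H-hypoxanthine uptake by beta counting · Assay system – P. falciparum 3D7-infected RBCs · Control set – vehicle-treated parasites and uninfected RBCs · Schedule – 48 h exposure, 37 °C, 5% O2/5% CO2/90% N2 · Doses – single compound dose of 10 µM, DMSO at most 1% · Medium – hypoxanthine-free RPMI, 10% serum · Evaluation – % growth inhibition versus vehicle-treated parasites, background-subtracted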

Row | SMILES | growth inhibition (run 1) | growth inhibition (run 2)
1 | O=c1ccn(CCNc2c3ccccc3nc3ccccc23)cc1OCc1ccccc1 | 92% | 84%
2 | COc1ccc(CCNC(=O)c2cc(C)ccc2N)cc1OC | 0% (inactive) | –
3 | CN(CCc1ccc(O)c(O)c1)c1ccncc1 | 3% (inactive) | 13% (inactive)
4 | COc1ccc(CCN(C)c2ccncc2)cc1OC | 0% (inactive) | 0% (inactive)
5 | COc1ccc(CCNc2c3ccccc3nc3ccccc23)cc1 | 100% | 98%
6 | CCOc1ccc2nccc(N(C)CCc3ccc(OC)c(OC)c3)c2c1 | 15% (inactive) | –
7 | COc1ccc(CCN(C)c2ccnc3cc(Cl)ccc23)cc1OC | 97% | 92%
8 | Oc1ccc(CCNc2cncc3ccccc23)cc1O | 38% (inactive) | 27% (inactive)
9 | Oc1ccc(CCNc2ccnc3ccccc23)cc1O | 89% | 98%
10 | COc1ccc(CCNc2ccncc2)cc1OC | 6% (inactive) | 12% (inactive)
11 | COc1cccc(CCNc2c3ccccc3nc3ccccc23)c1 | 100% | 99%
12 | COc1ccc(CCNc2c3c(nc4ccccc24)CCCC3)cc1OC | 38% (inactive) | 55%
13 | Oc1cccc(CCNc2ccnc3ccccc23)c1O | 97% | –
14 | Oc1ccc(CCNc2cccc3ccccc23)cc1O | 16% (inactive) | 22% (inactive)
15 | COc1ccc(CCN(C)c2ccnc3c(F)cccc23)cc1OC | 5% (inactive) | –
16 | COc1ccc(CCNc2cccc3ccccc23)cc1OC | 9% (inactive) | 20% (inactive)
17 | Oc1ccc(CCNc2ccnc3c(F)cccc23)cc1O | 0% (inactive) | –
18 | COc1ccc(CCNc2ccnc3c(F)cccc23)cc1OC | 26% (inactive) | –
19 | COc1ccc(C2CCN(c3ccnc4ccccc34)C2)cc1OC (stereo unspecified) | 94% | –
20 | CN(CCc1ccc(O)c(O)c1)c1ccnc2c(F)cccc12 | 3% (inactive) | –
21 | COc1ccc(CCN(C)c2c3ccccc3nc3ccccc23)cc1OC | – | 98%
22 | O=C(O)CCCCNc1c2ccccc2nc2ccccc12 | 27% (inactive) | 20% (inactive)
23 | COc1ccc(CCNc2cc(C)nc3ccccc23)cc1OC | 26% (inactive) | –
24 | COc1ccc(CCNc2c3c(nc4ccc(C)cc24)CCCC3)cc1OC | 27% (inactive) | –
25 | COc1cc(Br)c(CCNc2c3c(nc4ccccc24)CCCC3)cc1OC | 96% | –
26 | CN(CCCc1ccc(O)c(O)c1)c1ccnc2ccccc12 | 0% (inactive) | –
27 | Cc1nc(NCCc2ccc(O)c(O)c2)c2c3c(sc2n1)CCC3 | 0% (inactive) | –

Row | SMILES | growth inhibition (run 1) | growth inhibition (run 2)
28 | COc1ccc(CCNC2CCN(C)CC2)cc1OC | 0% (inactive) | 0% (inactive)
29 | CN1CCN(CCc2ccc(O)c(O)c2)CC1 | 4% (inactive) | 0% (inactive)
30 | Oc1ccc(CCNc2c3c(nc4ccccc24)CCCC3)cc1O | 90% | 95%
31 | Oc1ccc(CCNc2c3ccccc3nc3ccccc23)cc1 | 95% | 95%
32 | COc1ccc(CCNc2cncc3ccccc23)cc1OC | 65% | 63%
33 | COc1ccc(CCN(C)c2ccnc3ccccc23)cc1OC | 95% | 94%
34 | COc1ccc(CCCNc2c3ccccc3nc3ccccc23)cc1OC | 88% | 95%
35 | CC(Cc1ccc(O)c(O)c1)Nc1ccnc2ccccc12 (stereo unspecified) | 19% (inactive) | –
36 | COc1ccc(CCN2CCc3ccccc3C2)cc1OC | 0% (inactive) | 3% (inactive)
37 | COc1cc(Br)c(CCNc2ccnc3ccccc23)cc1OC | 90% | –
38 | CN(CCc1ccc(O)c(O)c1)c1ccnc2cc(Cl)ccc12 | 0% (inactive) | –
39 | Cc1cccc2c(N(C)CCc3ccc(O)c(O)c3)ccnc12 | 5% (inactive) | –
40 | Oc1ccc(CCCNc2c3ccccc3nc3ccccc23)cc1O | 91% | 93%
41 | CC(C)(CNc1ccnc2ccccc12)c1ccc(O)c(O)c1 | 35% (inactive) | –
42 | COc1ccc(CNc2c3ccccc3nc3ccccc23)cc1OC | 100% | 99%
43 | Oc1ccc(CCNc2ccc3ccccc3c2)cc1O | 21% (inactive) | 18% (inactive)
44 | COc1ccc(CCCN(C)c2c3ccccc3nc3ccccc23)cc1OC | 17% (inactive) | –
45 | COc1ccc(CCNc2ccnc3c(C)cccc23)cc1OC | 20% (inactive) | –
46 | CN1CCN(CCCc2ccc(O)c(O)c2)CC1 | 5% (inactive) | 0%
47 | Oc1ccc(CCNc2ccnc3cc(Cl)ccc23)cc1O | 92% | –
48 | CN(CCc1ccc(O)c(O)c1)c1c2ccccc2nc2ccccc12 | 5% (inactive) | –
49 | CN(CCc1ccc(O)c(O)c1)c1ncnc2ccccc12 | 1% (inactive) | –
50 | COc1ccc(CCN2CCN(C)CC2)cc1OC | 0% (inactive) | 5% (inactive)
51 | Oc1ccc(CCNC(c2ccccc2)c2ccccc2)cc1O | 47% (inactive) | 57%
52 | CN(CCCc1ccc(O)c(O)c1)c1c2ccccc2nc2ccccc12 | 21% (inactive) | –
53 | Oc1ccc(CCN2CCc3ccccc3C2)cc1O | 52% | 62%
54 | Cc1cccc2c(NCCc3ccc(O)c(O)c3)ccnc12 | 56% | –

Row | SMILES | growth inhibition (run 1) | growth inhibition (run 2)
55 | COc1cc(Br)c(CCNc2c3ccccc3nc3ccccc23)cc1OC | 95% | –
56 | COc1ccc(CCNc2ncnc3ccccc23)cc1OC | 5% (inactive) | –
57 | COc1ccc(CCNc2ccc3ccccc3c2)cc1OC | 0% (inactive) | 3% (inactive)
58 | COc1ccc(CCNC2CCN(Cc3ccccc3)CC2)cc1OC | 88% | 93%
59 | COc1ccc(CCN(C)c2ccnc3c(C)cccc23)cc1OC | 5% (inactive) | –
60 | COc1ccc(C2CCN(c3ccnc4ccccc34)CC2)cc1OC | 1% (inactive) | –
61 | COc1ccc(CCNC(c2ccccc2)c2ccccc2)cc1OC | 0% (inactive) | –
62 | COc1ccc(CCNc2ccnc3cc(Cl)ccc23)cc1OC | 69% | –
63 | CCN(CCc1ccc(OC)c(OC)c1)c1c2ccccc2nc2ccccc12 | 18% (inactive) | –
64 | Oc1ccc(CCNC2CCN(Cc3ccccc3)CC2)cc1O | 90% | 95%
65 | COc1ccc(CCCN2CCN(C)CC2)cc1OC | 0% (inactive) | –
66 | Cc1cc(N(C)CCc2ccc(O)c(O)c2)c2ccccc2n1 | 6% (inactive) | –
67 | COc1ccc(CCN(C)c2ncnc3ccccc23)cc1OC | 3% (inactive) | –
68 | Cc1c(OCc2ccccc2)c(=O)ccn1CCNc1c2ccccc2nc2ccccc12 | 94% | 99%
69 | NCCNc1c2ccccc2nc2ccccc12 | 100% | 99%
70 | Oc1ccc(C2CCCN(c3ccnc4ccccc34)C2)cc1O (stereo unspecified) | 50% | –
71 | COc1ccc(CCCNc2c3c(nc4ccccc24)CCCC3)cc1OC | 4% (inactive) | –
72 | Oc1ccc(C2CCN(c3ccnc4ccccc34)C2)cc1O (stereo unspecified) | 95% | –
73 | COc1ccc(CCNc2c3ccccc3nc3ccccc23)cc1OC | 98% | 100%
74 | CCN(CC)Cc1cc(Nc2ccnc3cc(Cl)ccc23)ccc1O | 98% | –
75 | CN(CCc1ccc(O)c(O)c1)c1ccnc2ccccc12 | 91% | 95%
76 | CCN(CCc1ccc(O)c(O)c1)c1c2ccccc2nc2ccccc12 | 20% (inactive) | –
77 | O=C(O)CCCNc1c2ccccc2nc2ccccc12 | 0% (inactive) | 15% (inactive)
78 | CCOc1ccc2nccc(NCCc3ccc(OC)c(OC)c3)c2c1 | 72% | –
79 | Oc1ccc(C2CCN(c3ccnc4ccccc34)CC2)cc1O | 76% | –
80 | Oc1ccc(CCCNc2c3c(nc4ccccc24)CCCC3)cc1O | 12% (inactive) | –
